Experiment [1] deals with Per2::Luc reporter in Cry1 knockout fibroblasts. The experiment is described as follows: Per2::Luc repression assay. The settings on record: Cry1 knockout cells. It counts as cell-based, mice. Put shortly:
(§1)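 Mouse fibroblasts carrying a Per2::Luc knock-in reporter (wild type, Cry1/Cry2 double, Cry1 or Cry2 knockout) grown 2 days to confluency in 384-well plates, then given test compound dilution series (final 0.7% DMSO). After 2 days, medium replaced with BrightGlo and luminescence read. Change is relative to DMSO control, n = 3–4 biological samples. IC50 from sigmoidal dose–response fit.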

In experiment [2] the test system is CRY1/CRY2. The settings on record: cited from earlier work.
In experiment [3] the test system is Per2::Luc reporter in Cry2 knockout fibroblasts. The experiment is described as follows: Per2::Luc repression assay. The settings on record: Cry2 knockout cells, compared to wild type. It counts as cell-based, mice. The essentials: as §1

Structures are written as SMILES.

Consider `CS(=O)(=O)N(Cc1ccco1)CC(O)Cn1c2ccccc2c2ccccc21` (stereo not drawn) [KL001], for which the “repression of Per2::Luc reporter activity” value (“repression” below) in experiment [1] is reported as “less effective than intact cells”. For the same compound, the CRY isoform selectivity entry in experiment [2] is on record as “does not display a CRY isoform selectivity”.
On to `O=C1NCCN1C[C@H](O)Cn1c2ccc(F)cc2c2cc(F)ccc21` [SHP1703], for which, in experiment [3], the “repression” value is reported as “reduced overall repression”. Besides, in experiment [2], the CRY isoform selectivity entry was “selective for CRY2”.
Consider `O=C1NCCN1CC(O)Cn1c2ccc(F)cc2c2cc(F)ccc21` (stereo not drawn) [SHP656], for which the “repression” value in experiment [3] is given as “reduced overall repression”. The CRY isoform selectivity result in experiment [2] is given as “selective for CRY2”.

The values are drawn from article PMC12417823 (Neuro-Oncology, 2025).
